Data taken from ChEMBL document CHEMBL3616442, “Unconventional Knoevenagel-type indoles: Synthesis and cell-based studies for the identification of pro-apoptotic agents” (Eur J Med Chem, 2015).
Calls of active or inactive are those of the source. The rule behind the calls is not given here.

Experiments:
MT4 = assay: Antiproliferative activity against human MT4 cells after 96 hrs by MTT assay; format: functional, cell-based; settings: MT4, 96 h
Summary of the method: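 Exponentially growing MT-4 cells (CD4+ human T-cells carrying integrated HTLV-1 genome), seeded at 1×10^5 cells/mL in RPMI-1640 with 10% FCS and antibiotics. Serial dilutions of compound (DMSO stock 100 mM, diluted in medium), 37 °C, 5% CO₂, 96 h. Viability read by MTT. 50% inhibition versus untreated controls by linear regression. Mean ± SD of three independent determinations.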

HL-60 [1] = assay: Antiproliferative activity against human HL60 cells after 3 days incubation by alamar blue method; format: functional
Summary of the method: (§1)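 HL-60 and K562 grown in RPMI 1640, MCF-7 in DMEM, each with 10% FCS, penicillin G and streptomycin. Seeded at 4x10⁴ (HL-60, K562) or 2x10⁴ (MCF-7) cells per well with serial compound dilutions, incubated 3 days at 37 °C. Alamar blue added for 3 h at 37 °C in the dark, fluorescence read at ex 544/em 590 nm. IC50 versus untreated controls by linear regression.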

K562 [2] = assay: Antiproliferative activity against human K562 cells after 3 days incubation by alamar blue method; format: functional; summary of the method: as §1
MCF7 [3] = assay: Antiproliferative activity against human MCF7 cells after 3 days incubation by alamar blue method; format: functional; summary of the method: as §1
HL-60 [4] = assay: Induction of apoptosis in human HL60 cells by propidium iodide staining based flow cytometric analysis; format: functional; settings: TDE = time-dependent effect
Summary of the method: (§2)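 After treatment, cells harvested, fixed in ice-cold 70% ethanol at 4 °C, stained 30 min at 37 °C in the dark with 100 µg/mL propidium iodide plus 10 µg/mL RNase A; 10,000 gated cells analysed at 488 nm with debris excluded; apoptosis followed over time; mean ± S.E.M. of three independent experiments run in triplicate.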

K562 [5] = assay: Induction of apoptosis in human K562 cells by propidium iodide staining based flow cytometric analysis; format: functional; summary of the method: as §2
MCF7 [6] = assay: Induction of apoptosis in human MCF7 cells by propidium iodide staining based flow cytometric analysis; format: functional; summary of the method: as §2
HL-60 [7] = assay: Induction of cell cycle arrest in human HL60 cells assessed as accumulation at G2/M phase after 18 hrs by propidium iodide staining based flow cytometric analysis; format: functional
Summary of the method: (§3)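 Propidium iodide/RNase A flow cytometry of ethanol-fixed cells, 10,000 gated events at 488 nm; G2/M fraction measured after 18 h treatment (HL-60, MCF-7) or 24 h (K562); mean ± S.E.M. of three independent experiments.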

K562 [8] = assay: Induction of cell cycle arrest in human K562 cells assessed as accumulation at G2/M phase after 24 hrs by propidium iodide staining based flow cytometric analysis; format: functional; summary of the method: as §3
MCF7 [9] = assay: Induction of cell cycle arrest in human MCF7 cells assessed as accumulation at G2/M phase after 18 hrs by propidium iodide staining based flow cytometric analysis; format: functional; summary of the method: as §3
Tubulin (Homo sapiens) = Tubulin (Homo sapiens) (UniProt P68371+Q9H4B7+P0DPH7+P68366+Q13509+Q71U36+P04350+Q3ZCM7+P07437+P68363+Q9BQE3+Q6PEY2+Q13885+Q9BVA1+Q9BUF5); assay: Induction of Tubulin depolymerization in human MCF7 cells by immunofluorescence analysis; format: cell-based
Summary of the method: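 MCF-7 cells grown and treated on chamber slides, fixed in ice-cold 100% methanol, washed in PBS with 0.1% Triton X-100, blocked 30 min in 5% BSA, then mouse anti-tubulin for 1 h and Alexa 488 secondary for 1 h; DNA counterstained with 0.2 μg/mL propidium iodide for 2 min. Paclitaxel and PBOX-15 served as tubulin controls.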

Nucleic Acid = assay: Induction of DNA intercalation of plasmid pQE30 DNA at 0.01 to 1 mM by electrophoretic mobility assay; format: nucleic-acid assay; settings: Escherichia coli
Summary of the method: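 Compound dissolved in methanol and incubated with double-strand plasmid pQE-30 DNA for 10 min at 37 °C; gel loading buffer added and samples run on 0.7% agarose to separate closed circular and supercoiled forms.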

Row | GI50 (HL-60 [1]; HL-60, 72 h) [nM] | GI50 (K562 [2]; K562, 72 h) [nM] | GI50 (MCF7 [3]; MCF7, 72 h) [nM] | Activity (Tubulin (Homo sapiens)) | Activity (Nucleic Acid) | SMILES | EC50 (MT4) [nM] | Activity (HL-60 [1]) | Activity (K562 [2]) | Activity (MCF7 [3]) | Activity (HL-60 [4]) | Activity (K562 [5]) [%] | Activity (K562 [5]; TDE = time-dependent effect) | Activity (MCF7 [6]) [%] | Activity (MCF7 [6]; TDE = time-dependent effect) | Activity (HL-60 [7]) [%] | Activity (K562 [8]) [%] | Activity (MCF7 [9]) [%]
1 | 1320 | > 10000 | > 10000 | Active | inactive | CS(=O)(=O)/C(C#N)=C/c1c(-c2ccccc2)[nH]c2ccccc12 | 300 | Dose-dependent effect | Dose-dependent effect | Dose-dependent effect | tde | 47.5 | tde | 28.4 | tde | 39.7 | 46.8 | 41.3
2 |  |  |  | Active |  | CC(=O)OC1=C(c2cccc3ccccc23)Oc2cc3ccccc3cc2-n2cccc21 |  |  |  |  |  |  |  |  |  |  |  | 
